In experiment [1] the target is T1, Monoacylglycerol lipase ABHD6 (Homo sapiens, UniProt Q9BV23).
T1 sequence (Q9BV23 whole entry): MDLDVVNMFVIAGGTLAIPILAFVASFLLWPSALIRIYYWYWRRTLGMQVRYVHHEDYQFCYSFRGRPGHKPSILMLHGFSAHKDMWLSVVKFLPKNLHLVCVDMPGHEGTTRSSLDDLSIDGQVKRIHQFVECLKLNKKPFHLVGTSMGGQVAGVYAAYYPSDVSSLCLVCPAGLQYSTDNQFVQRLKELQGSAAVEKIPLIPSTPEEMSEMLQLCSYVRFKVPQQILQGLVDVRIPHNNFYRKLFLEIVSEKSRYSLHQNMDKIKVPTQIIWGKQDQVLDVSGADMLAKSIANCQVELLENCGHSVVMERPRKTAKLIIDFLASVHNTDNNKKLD
In words: Inhibition of recombinant human ABHD6 expressed in HEK293 cells by AmplifuTM red dye based fluorescence assay. The experiment is classed as cell-based. The essentials:
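Membranes from transiently transfected HEK293T cells expressing human ABHD6, 40 μg mL-1 final protein. Real-time coupled fluorescence assay with natural substrate 2-AG (25 μM). Glycerol released is detected via glycerol kinase, glycerol-3-phosphate oxidase and HRP (0.2 U mL-1 each), 0.125 mM ATP and 10 μM Amplifu Red. Assay contains 5% DMSO and 0.5% acetonitrile. pIC50 ± SEM.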

The target of experiment [2] is T2, Diacylglycerol lipase-alpha (Mus musculus) (UniProt Q6WQJ1).
T2 sequence (whole entry): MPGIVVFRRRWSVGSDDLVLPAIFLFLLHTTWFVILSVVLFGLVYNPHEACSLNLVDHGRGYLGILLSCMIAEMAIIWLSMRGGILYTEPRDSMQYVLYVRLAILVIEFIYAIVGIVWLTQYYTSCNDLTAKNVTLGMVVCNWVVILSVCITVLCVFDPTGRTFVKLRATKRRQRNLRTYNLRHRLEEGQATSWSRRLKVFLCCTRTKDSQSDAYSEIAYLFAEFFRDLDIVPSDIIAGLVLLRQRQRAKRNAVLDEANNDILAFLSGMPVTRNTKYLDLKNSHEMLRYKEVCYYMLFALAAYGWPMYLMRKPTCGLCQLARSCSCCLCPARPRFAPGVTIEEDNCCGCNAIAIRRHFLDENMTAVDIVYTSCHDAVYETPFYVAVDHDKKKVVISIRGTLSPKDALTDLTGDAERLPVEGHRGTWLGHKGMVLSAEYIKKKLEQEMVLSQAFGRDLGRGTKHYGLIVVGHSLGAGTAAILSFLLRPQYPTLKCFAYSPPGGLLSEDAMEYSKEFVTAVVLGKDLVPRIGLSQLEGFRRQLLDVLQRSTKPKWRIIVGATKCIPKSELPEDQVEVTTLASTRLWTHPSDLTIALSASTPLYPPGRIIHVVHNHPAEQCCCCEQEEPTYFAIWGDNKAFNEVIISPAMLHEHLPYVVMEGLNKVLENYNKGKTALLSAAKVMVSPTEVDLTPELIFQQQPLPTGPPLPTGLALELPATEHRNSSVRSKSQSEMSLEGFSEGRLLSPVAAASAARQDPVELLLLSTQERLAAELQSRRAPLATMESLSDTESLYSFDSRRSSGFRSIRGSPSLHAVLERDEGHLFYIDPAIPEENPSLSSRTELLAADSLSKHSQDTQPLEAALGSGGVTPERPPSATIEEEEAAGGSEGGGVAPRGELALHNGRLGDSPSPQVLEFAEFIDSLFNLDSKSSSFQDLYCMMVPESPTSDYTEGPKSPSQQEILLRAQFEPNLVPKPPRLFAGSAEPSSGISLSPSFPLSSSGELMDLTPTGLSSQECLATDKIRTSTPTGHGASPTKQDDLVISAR
The experiment is described as follows: Inhibition of MB064 labelling of DAGLalpha in mouse brain homogenates at 10 uM pretreated for 30 mins followed by MB064 addition and measured after 20 mins by activity based protein profiling assay relative to control. The experiment is classed as tissue-based. The gist of the method: (§1)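 Mouse brain membrane proteome preincubated 30 min with inhibitor (10 μM), then labelled with MB064 probe (0.25 μM, 20 min). Readout by gel-based competitive ABPP. Band intensities corrected for protein loading per lane from Coomassie staining. Means ± SEM, n = 3.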

The target in experiment [3] is T3, Diacylglycerol lipase-alpha (Homo sapiens, UniProt Q9Y4D2).
T3 sequence (Q9Y4D2 whole entry): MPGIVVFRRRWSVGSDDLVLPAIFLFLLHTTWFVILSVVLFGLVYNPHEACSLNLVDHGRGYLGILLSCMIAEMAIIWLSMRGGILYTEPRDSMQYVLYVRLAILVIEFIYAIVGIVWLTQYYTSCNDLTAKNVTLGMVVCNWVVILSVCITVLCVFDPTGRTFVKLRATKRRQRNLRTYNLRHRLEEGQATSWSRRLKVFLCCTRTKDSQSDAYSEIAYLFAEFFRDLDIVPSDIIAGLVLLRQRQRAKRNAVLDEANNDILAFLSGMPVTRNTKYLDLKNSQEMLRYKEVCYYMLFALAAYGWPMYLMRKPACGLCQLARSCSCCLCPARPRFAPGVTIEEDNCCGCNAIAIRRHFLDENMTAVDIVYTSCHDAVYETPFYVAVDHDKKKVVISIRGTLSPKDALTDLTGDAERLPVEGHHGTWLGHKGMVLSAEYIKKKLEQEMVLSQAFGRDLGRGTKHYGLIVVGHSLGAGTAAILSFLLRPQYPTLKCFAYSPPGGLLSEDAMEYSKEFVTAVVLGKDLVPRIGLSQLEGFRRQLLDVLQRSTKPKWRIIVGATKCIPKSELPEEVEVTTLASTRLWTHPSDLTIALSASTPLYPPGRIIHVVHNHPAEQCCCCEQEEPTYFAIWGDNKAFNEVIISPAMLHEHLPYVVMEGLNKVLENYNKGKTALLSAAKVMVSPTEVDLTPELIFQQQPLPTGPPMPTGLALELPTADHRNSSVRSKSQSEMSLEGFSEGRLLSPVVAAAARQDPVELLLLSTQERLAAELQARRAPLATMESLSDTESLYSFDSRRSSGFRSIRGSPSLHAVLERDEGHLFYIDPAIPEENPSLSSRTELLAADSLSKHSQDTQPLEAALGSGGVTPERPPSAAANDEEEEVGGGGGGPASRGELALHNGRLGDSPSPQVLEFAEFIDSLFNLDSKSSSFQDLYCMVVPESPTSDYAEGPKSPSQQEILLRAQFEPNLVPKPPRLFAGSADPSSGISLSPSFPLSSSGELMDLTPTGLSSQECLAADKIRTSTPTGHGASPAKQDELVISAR
In words: Inhibition of recombinant human DAGLalpha expressed in HEK293 cells using PNP-butyrate as substrate pretreated for 20 to 30 mins followed by substrate addition measured every 60 secs for 20 mins by colorimetric method. The experiment is classed as cell-based. The essentials: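 Membrane fraction from HEK293T cells transiently transfected with human DAGLα (PEI transfection, harvested at 72 h). Membranes used at 0.05 μg μL-1 final protein in 50 mM HEPES pH 7.2. Colorimetric readout of para-nitrophenylbutyrate hydrolysis. pIC50 ± SEM.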

In experiment [4] the target is T4, Monoacylglycerol lipase ABHD6 (Mus musculus) (UniProt Q8R2Y0).
T4 sequence (whole entry): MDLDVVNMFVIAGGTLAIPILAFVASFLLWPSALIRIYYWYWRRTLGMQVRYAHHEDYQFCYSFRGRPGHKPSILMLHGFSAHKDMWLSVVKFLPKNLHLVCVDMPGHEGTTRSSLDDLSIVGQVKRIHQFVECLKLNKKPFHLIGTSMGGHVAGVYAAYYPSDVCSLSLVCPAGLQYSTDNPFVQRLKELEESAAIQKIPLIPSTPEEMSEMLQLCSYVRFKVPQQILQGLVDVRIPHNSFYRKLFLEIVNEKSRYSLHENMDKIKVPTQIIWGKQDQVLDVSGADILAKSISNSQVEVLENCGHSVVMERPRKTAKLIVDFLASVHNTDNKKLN
In words: Inhibition of MB064 labelling of ABHD6 in mouse brain homogenates at 10 uM pretreated for 30 mins followed by MB064 addition and measured after 20 mins by activity based protein profiling assay relative to control. It is filed as tissue-based. The gist of the method: as §1

In the case of `O=C(N1C[C@H](O)C=C[C@@H]1Cc1ccccc1)n1cc(-c2ccc(-c3ccccc3)cc2)nn1`, the IC50 in experiment [1] was 3.16 nM; in experiment [3] it was 15.8 nM. Further, the inhibition in experiment [2] was determined as 92%; in experiment [4] it was 96%.
In the same order, the values of `O=C(N1CC=C[C@@H](O)[C@H]1COCc1ccccc1)n1cc(-c2ccc(-c3ccccc3)cc2)nn1` are 251 nM, > 10000 nM, 18% and 83%.
In the case of `O=C(N1CCC=C[C@@H]1Cc1ccccc1)n1cc(-c2ccc(-c3ccccc3)cc2)nn1`, the 50% inhibitory concentration (IC50) in experiment [1] was 2.51 nM; in experiment [3] it was 0.794 nM. Besides, the inhibition in experiment [2] was 99%; in experiment [4], 96%.
In the case of `O=C(N1CCC=C[C@@H]1COCc1ccccc1)n1ccc(-c2ccc(-c3ccccc3)cc2)n1`, the IC50 in experiment [1] and in experiment [3] was > 10000 nM throughout. Further, in experiment [4], the inhibition is -3%.
In the case of `O=C(Oc1ccc([N+](=O)[O-])cc1)N1CCC=C[C@@H]1COCc1ccccc1`, the IC50 in experiment [1] and in experiment [3] was > 10000 nM each time.
As to `O=C(N1C[C@H](O)C=C[C@@H]1COCc1ccccc1)n1cc(-c2ccc(-c3ccccc3)cc2)nn1`, the results for the IC50 in experiment [1] and in experiment [3] were 5.01 nM and 25.1 nM, respectively. Also, the inhibition in experiment [2] came out at 87%; in experiment [4], 95%.
For `O=C(N1CC=C[C@@H](O)[C@@H]1COCc1ccccc1)n1cc(-c2ccc(-c3ccccc3)cc2)nn1`, the figures for the concentration for half-maximal inhibition (IC50) in experiment [1] and in experiment [3] were 794 nM and > 10000 nM, respectively. Further, the inhibition was 6% in experiment [2] and 18% in experiment [4].
On the same counts, the results for `O=C(N1C[C@H](O)C=C[C@H]1COCc1ccccc1)n1cc(-c2ccc(-c3ccccc3)cc2)nn1` are 316 nM, > 10000 nM, 5% and 50%.
In the case of `O=C(N1CCC=C[C@@H]1COCc1ccccc1)n1cnc(-c2ccc(-c3ccccc3)cc2)n1`, the IC50 in experiment [1] and in experiment [3] was > 10000 nM in each case. Further, the inhibition in experiment [2] is 0%.
As for `O=C(N1CCC=C[C@@H]1COCc1ccccc1)n1ccc(-c2ccc(Br)cc2)n1`, the IC50 in experiment [1] and in experiment [3] was > 10000 nM each time. Besides, the inhibition in experiment [2] and in experiment [4] was -3% throughout.
Regarding `O=C(N1CCC=C[C@@H]1COCc1ccccc1)n1cnc(-c2ccc(Br)cc2)c1`, the IC50 in experiment [1] and in experiment [3] was > 10000 nM throughout. Also, the inhibition in experiment [2] is -9%.
`O=C(N1CCC=C[C@H]1Cc1ccccc1)n1cc(-c2ccc(-c3ccccc3)cc2)nn1`: the IC50 in experiment [1] is 25.1 nM; in experiment [3], 79.4 nM. The inhibition turned out to be 83% in experiment [2] and 90% in experiment [4].
Regarding `O=C(N1CCC=C[C@H]1COCc1ccccc1)n1cc(-c2ccc(-c3ccccc3)cc2)nn1`, the half-maximal inhibitory concentration (IC50) in experiment [1] is 100 nM; in experiment [3] it was 1260 nM. For the same compound, the inhibition in experiment [2] was 30%; in experiment [4], 84%.
Turning to `O=C(N1CCC=C[C@@H]1COCc1ccccc1)n1cnc(-c2ccc(-c3ccccc3)cc2)c1`, the IC50 in experiment [1] and in experiment [3] was > 10000 nM each time.
With `O=C(N1CCCC[C@@H]1Cc1ccccc1)n1cc(-c2ccc(-c3ccccc3)cc2)nn1`, the inhibition in experiment [2] amounted to 99%; in experiment [4] it was 95%.

The IC50 is the concentration that inhibits the measured activity by half. One may read the inhibition as the relative decrease from the control value, in per cent.

These data come from ChEMBL document CHEMBL4261499, “Chiral disubstituted piperidinyl ureas: a class of dual diacylglycerol lipase-α and ABHD6 inhibitors” (Medchemcomm, 2017).
